Activity calls are given as the source filed them.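 The calls were made as follows, unless noted: active = viability loss from added drug above about 55%, and viability with drug at most 40%, in both replicates (limit read from the data, passing the limit was not always enough); inconclusive = both conditions met in only one replicate; inactive = neither replicate meets both conditions.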
What was measured:
[1] = HUVEC growth inhibition – cell-based, human, primary screen (AID 575;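 active = viability at or below 30% in both replicate assays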;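 also: 100% = median of untreated cell wells with 0.1% DMSO on each plate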); settings: HUVEC proliferation, CellTiter-Glo luminescence, 72 h; at 10 µM; stronger effect = lower value
Method in brief: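 Test system: HUVEC primary cells. Quantity: 1250 endothelial cells in each well. Dosing: single-point 10 µM, DMSO 0.1% final. Incubation: 72 h treatment at 37 °C. Measured by: CTG luminescence. Control set: DMSO cell controls and MePR drug controls. Plate: collagen-coated 384-well format.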

[2] = growth inhibitors of H69AR lung tumor, primary screen, human, duplicate replicates (AID 580;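 active = viability at or under a set limit in both replicates, limit being median viability minus 3 SD, cut at about 48% in these data, passing the limit was not always enough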;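 also: 100% = mean luminescence of untreated wells and 0% = no signal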); settings: H69AR lung tumor cells viability, ATP luminescence, 72 h; at 10 µM; stronger effect = lower value
[3] = reversal of MRP1-mediated doxorubicin resistance, pilot screen, H69AR cells, doxorubicin co-treatment (AID 601); settings: CellTiter-Glo, 72 h, at 10 µM; for differential viability (reversal): stronger effect = higher value
[4] = 384-well plate pilot, post-Golgi transport modulator project, inhibition of yeast transport mutant growth (AID 636; in the data active = inhibition above about 31%); settings: absorbance 615 nm, about 18 h, stronger effect = higher value
[5] = growth suppression of yeast trafficking mutant, preliminary HTS, modulators of trafficking downstream of Golgi apparatus project, 1536-format plate, OD 615 nm (AID 637; in the data active = inhibition above about 30%); settings: yeast transport mutant growth, absorbance 615 nm, 18 h; stronger effect = higher value
[6] = SK-BR-3 cell growth inhibitors, pilot screen, 24 h, human (AID 572;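 active = viability at or below 10% of carrier control in both of two separate runs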;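 also: compound exposure lasted between 18 and 24 h rather than exactly 24 h; 100% = carrier-treated control wells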); settings: SK-BR-3 viability, CellTiter-Glo luminescence, at 10 µM, stronger effect = lower value
[7] = H69AR cells + 2 uM doxorubicin, measured here: viability with 2 uM doxorubicin, stronger effect = lower value
[8] = H69AR cells, compound alone cytotoxicity

Row | Structure (SMILES) | viability [1] | viability [2] | differential viability (reversal) ([3]; H69AR cells + 2 uM doxorubicin) | viability [3, 7] [%] | viability [3, 8] [%] | inhibition [4] | inhibition [5] | viability [6]
1 | Cc1ccc2nc(NC(=O)CN(C)S(=O)(=O)c3cccc4nsnc34)sc2c1 | 18.1% (active) | 9.1% (active) | -15.1% (inactive) | 24.2 | 9.1 | -4.27% (inactive) | -4.29% (inactive) | 
2 | COc1cc2nc(N3CCN(C(=O)c4ccco4)CC3)nc(N)c2cc1OC |  |  | -13.4% (inactive) | 28.9 | 15.4 | 2.47% (inactive) | -0.17% (inactive) | 53% (inactive)
3 | Clc1ccc(OCc2nnc(SCCN3CCCCC3)n2Cc2ccco2)cc1 |  |  | -4.72% (inactive) | 43.3 | 38.6 | -7.33% (inactive) | -1.82% (inactive) | 90% (inactive)
4 | COc1cccc(-c2cc(C(F)(F)F)n3nc(N)nc3n2)c1 | 92.3% (inactive) | 88.9% (inactive) | -2.71% (inactive) | 91.6 | 88.9 | -0.53% (inactive) | 10.3% (inactive) | 
5 | O=S(=O)(c1ccc(Oc2ccc(-c3nnco3)cc2)nc1)N1CCC(Cc2ccccc2)CC1 |  |  | -8.52% (inactive) | 60.4 | 51.9 | -4.11% (inactive) | -10.3% (inactive) | 109% (inactive)
6 | COC(=O)CSC1=C(C#N)C(c2ccccc2)CC(=O)N1 (configuration not stated) | 71.7% (inactive) | 23.4% (active) | -48.4% (inactive) | 71.7 | 23.4 | -6% (inactive) | 6.19% (inactive) | 
7 | O=C(CN1CCOCC1)Nc1cccc(C(=O)Nc2cccc(C(F)(F)F)c2)c1 | 95.5% (inactive) | 101% (inactive) | 8.35% (inactive) | 92.4 | 101 | -0.26% (inactive) | 0% (inactive) | 
8 | Nc1nnc(-c2cc3ccccc3oc2=O)s1 | 91.8% (inactive) | 91.7% (inactive) | 0.3% (inactive) | 91.4 | 91.7 | -0.66% (inactive) | 2.38% (inactive) | 
9 | CCOC(=O)c1cc(-c2ccc(Cl)s2)nc2c1c(C)nn2C |  |  | -26.2% (inactive) | 62 | 35.8 | -1.45% (inactive) | -0.82% (inactive) | 66.5% (inactive)
10 | CNCCCC12CCC(c3ccccc31)c1ccccc12 | 77.4% (inactive) | 70.1% (inactive) | 6.27% (inactive) | 63.8 | 70.1 |  |  | 
11 | CC1CC(=O)c2cnc(NCC3CCCO3)nc2C1 (configuration not stated) | 103% (inactive) | 87.3% (inactive) | 4.31% (inactive) | 83 | 87.3 | -6.8% (inactive) | 6.03% (inactive) | 
12 | Cn1c(=O)c2c(nc(-n3ccnc3)n2C)n(C)c1=O | 105% (inactive) | 101% (inactive) | 8.81% (inactive) | 92.7 | 101 | -4.13% (inactive) | 1.59% (inactive) | 
13 | Cc1ccc2[nH]c3c(c2c1)CN(C(=O)CN1CCN(c2cccc(C)c2C)CC1)CC3 |  |  | -6.55% (inactive) | 37.6 | 31 | 0% (inactive) | 4.36% (inactive) | 79% (inactive)
14 | COc1ccc(Cl)c(N2CCN(CCCNC(=O)Nc3ccc(C)cc3)CC2)c1 |  |  | -14.9% (inactive) | 60.3 | 45.4 | -5.34% (inactive) | -2.91% (inactive) | 98% (inactive)
15 | CCCOc1cccc(C(=O)N(Cc2ccco2)C2CCS(=O)(=O)C2)c1 (configuration not stated) | 98% (inactive) | 90.5% (inactive) | 0.72% (inactive) | 89.8 | 90.5 | -3.6% (inactive) | -7.94% (inactive) | 
16 | COC(=O)Nc1nc2ccc(Sc3ccccc3)cc2[nH]1 |  |  | -13.4% (inactive) | 25.1 | 11.7 | 3.25% (inactive) | 25.2% (inactive) | 90% (inactive)
17 | COc1ccccc1N1CCN(Cc2nc(N)nc(Nc3ccc(C)c(Cl)c3)n2)CC1 |  |  | -26.3% (inactive) | 65.1 | 38.8 | -1.3% (inactive) | -3.28% (inactive) | 104% (inactive)
18 | CNCCCN1c2ccccc2CCc2ccccc21 | 82.1% (inactive) | 90.4% (inactive) | 14.6% (inactive) | 75.8 | 90.4 |  |  | 
19 | CN1/C(=C\C(=O)Nc2cccnc2)c2ccccc2CC1(C)C | 99.3% (inactive) | 86.5% (inactive) | -4.08% (inactive) | 90.6 | 86.5 | -4.4% (inactive) | -0.95% (inactive) | 
20 | O=C(NC1CCCC1)c1cc(-c2cccs2)on1 | 90.4% (inactive) | 88.6% (inactive) | 8.04% (inactive) | 80.6 | 88.6 | -4.21% (inactive) | 3.17% (inactive) | 
21 | O=C(NCc1ccco1)c1noc2c1CCCCC2 | 96.4% (inactive) | 78.4% (inactive) | 5.79% (inactive) | 72.6 | 78.4 | -3.64% (inactive) | -0.95% (inactive) | 
22 | COc1cc2c(OC)cccc2cc1C(=O)O | 95% (inactive) | 88.2% (inactive) | 2.57% (inactive) | 85.7 | 88.2 | -1.32% (inactive) | 12.1% (inactive) | 

Reference: PubChem BioAssay
